Results from publication PMC7534582 (Cancer cell, 2019).

Experiments:
Assay type in all cases: cell-based, human
[1] = test system: SIRT3 depleted HBL1 cells; assay: Rescue of proliferation arrest caused by SIRT3 depletion; conditions: HBL1, Figure S5D
[2] = test system: SIRT3 depleted Karpas 422 cells; assay: Rescue of proliferation arrest caused by SIRT3 depletion; conditions: Karpas 422, 4-day exposure
How it was run: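 Karpas 422 cells were infected with YFP-carrying lentivirus bearing SIRT3 or control shRNA and exposed for 4 days to test compounds, alone or combined. Viable YFP+ (transduced) and YFP− (non-transduced) populations were quantified by flow cytometry. Abundance was normalized to the first time point.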

[3] = test system: DLBCL cells with SIRT3 shRNA; assay: Rescue of autophagy; conditions: DMKG 4 mM for 3-4 hr
How it was run: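 DLBCL cells carrying SIRT3 or control shRNA were incubated with test compound (4 mM) for 3-4 hr, then collected for Western blot with LC3 and SIRT3 antibodies. Detection used a peroxidase-conjugated secondary antibody and enhanced chemiluminescence. LC3II/LC3I ratios were obtained by densitometry and normalized to control cells.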

[4] = test system: SIRT3 depleted OCI-LY1 cells; assay: Rescue of proliferation arrest caused by SIRT3 depletion; conditions: OCI-LY1, Figure S5C

For `COC(=O)C(C)=O` [MP, methyl-pyruvate], the “Rescue of proliferation arrest caused by SIRT3 depletion” value (“Rescue of proliferation arrest caused” for short) [1] was “required both DMKG and MP”.
In the case of `COC(=O)CCC(=O)C(=O)OC` [DMKG, dimethyl-αKG], the “Rescue of proliferation arrest caused” value [2] is reported as “DMKG alone rescued”, the “Rescue of LC3II/LC3I ratios (autophagy) after SIRT3 depletion” value [3] is reported as “rescued LC3II/LC3I ratios” and the “Rescue of proliferation arrest caused” value [4] is reported as “DMKG alone rescued”. For the same compound, the “Rescue of proliferation arrest caused” value [1] was “required both DMKG and MP”.
